Test results reported in ChEMBL document CHEMBL1144211, “Overcoming hERG issues for brain-penetrating cathepsin S inhibitors: 2-cyanopyrimidines. Part 2” (Bioorg Med Chem Lett, 2008).

How the values were obtained:
Type in all cases: ADME, organism-based
[1] = Drug level in Sprague-Dawley rat brain at 10 mg/kg, po after 1 hr; design: dose 10 mg/kg, route oral; details: read-out: Drug uptake
Outline: (§1)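 Sprague–Dawley rats received a single oral dose of 10 mg/kg. Plasma and brain concentrations (nM) were measured at 1 h and 3 h after dosing. Values are means of n = 3.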

[2] = Plasma concentration in Sprague-Dawley rat at 10 mg/kg, po after 1 hr; design: dose 10 mg/kg, route oral; outline: as §1
[3] = Drug level in Sprague-Dawley rat brain at 10 mg/kg, po after 3 hrs; design: dose 10 mg/kg, route oral; details: read-out: Drug uptake; outline: as §1
[4] = Plasma concentration in Sprague-Dawley rat at 10 mg/kg, po after 3 hrs; design: dose 10 mg/kg, route oral; outline: as §1
[5] = Plasma clearance in Sprague-Dawley rat at 1 mg/kg, iv or 10 mg/kg, po
[6] = Half life in Sprague-Dawley rat at 1 mg/kg, iv; design: dose 1 mg/kg, route intravenous; details: in vivo
Outline: (§2)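 PK parameters in male Sprague–Dawley rats after intravenous dosing at 1 mg/kg and after oral dosing. Parameters derived were Vdss, apparent half-life, oral Cmax and estimated bioavailability.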

[7] = Cmax in Sprague-Dawley rat at 10 mg/kg, po; design: dose 10 mg/kg, route oral; details: in vivo; outline: as §2
[8] = Volume of distribution at steady state in Sprague-Dawley rat at 1 mg/kg, iv; design: dose 1 mg/kg, route intravenous; details: in vivo, read-out: Vdss; outline: as §2
[9] = AUC in Sprague-Dawley rat at 10 mg/kg, po; design: dose 10 mg/kg, route oral; details: plasma
[10] = Oral bioavailability in Sprague-Dawley rat at 10 mg/kg; details: in vivo; outline: as §2

Structure (SMILES) | concentration at 1 h [1] [nM] | concentration at 1 h [2] [nM] | concentration at 3 h [3] [nM] | concentration at 3 h [4] [nM] | clearance [5] [mL/min/kg] | half-life [6] [min] | Cmax [7] [nM] | Vd [8] [L/kg] | AUC [9] [µM·h] | bioavailability [10] [%]
CNC(=O)c1c(NCC2CCC3(CCC3)CC2)nc(C#N)nc1OCC1CCNCC1 | < 13 | 28 | < 13 | 61 | – | – | – | – | – | –
CNC(=O)c1c(NCC2CCC3(CCC3)CC2)nc(C#N)nc1OCCO | 692 | 283 | 849 | 170 | 25 | 90 | 907 | 1.2 | 2.5 | 14
CNC(=O)c1c(NCC2CCC3(CCC3)CC2)nc(C#N)nc1OCC1CCN(C(C)C)CC1 | 67 | 191 | 455 | 381 | 10 | 708 | 298 | 9.3 | 8.08 | 24
CNC(=O)c1c(NCC2CCC3(CCC3)CC2)nc(C#N)nc1OC1CC(C)(C)NC(C)(C)C1 | – | – | 164 | 287 | – | – | – | – | – | –
CNC(=O)c1c(NCC2CCC3(CCC3)CC2)nc(C#N)nc1OCC1CCN(C(C)=O)CC1 | 27 | 169 | < 13 | 80 | – | – | – | – | – | –
CNC(=O)c1c(NCC2CCC3(CCC3)CC2)nc(C#N)nc1OCC1CCN(C)CC1 | 124 | 346 | 718 | 308 | 18.3 | 402 | 461 | 9.8 | 8.24 | 40
